This sample holds only a part of the variants without activity.
B1: tRNA (parent)
chain: GUUCCGUUGGCGUAAUGGUAACGCGUCUCCCUCCUAAGGAGAAGACUGCGGGUUCGAGUCCCGUACGGAACG

Variants of: B1
Experiment: yeast fitness relative to wild type (ratio to wild type); higher = fitter; tRNA-Arg(CCU), competitive growth, 37 C, YPD
How it was run: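 Genotype frequency changes were the basis for Darwinian fitness relative to wild type. The frequencies came from 100-nucleotide paired-end sequencing of gene amplicons from the start population and each end population of pooled yeast strains with tRNA-Arg(CCU) gene variants at the native locus. Competition ran in YPD at 37°C for 24 hours in six replicates, genotypes needed ≥ 100 starting reads, and estimates < 0.5 were set to 0.5.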

Row | Variant | yeast fitness
1 | G58A C61G A70U | 0.749
2 | C24G A42U G68A | ≤ 0.5
3 | A21C A45C U47G C49U | ≤ 0.5
4 | G25C A70G | 0.873
5 | C24G A45G U53G | ≤ 0.5
6 | A14G U59C | 0.923
7 | C11U C27A G51C G56C | ≤ 0.5
8 | C22U C24A C29A A36C | ≤ 0.5
9 | G38C A45C U47C | ≤ 0.5
10 | U28C A42U | 0.816
11 | C11U C27U C31U A36C G44C A45G G56C A70U | ≤ 0.5
12 | A15C U28A C30U C34G A43U | ≤ 0.5
13 | A40U G41A | 0.71
14 | G9A C22G U54C | 0.589
15 | G39C G67A A70G | 0.648
16 | G6A G10C A15U A70G | ≤ 0.5
17 | G12A G50A C60A | ≤ 0.5
18 | C4G U8C A15G G23A C34G G67A | ≤ 0.5
19 | C22U C49U G58A | 0.621
20 | U19A C24A C30G C34U G51A G52C C66U | ≤ 0.5
21 | G6A C27G A36C A42C A69C | ≤ 0.5
22 | G6C G18C C22U C34G A36U G56C G63A | ≤ 0.5
23 | U13A G67U | 0.727
24 | G25U U59C | 0.657

Row | Variant | yeast fitness
25 | G6A C24U C55G A70U | 0.624
26 | G17C A21G C27U C33G A42U G48A A57G | ≤ 0.5
27 | G6A A15C A20U C61G | 0.565
28 | C4G C24A G39A A42U U47A C60G | ≤ 0.5
29 | G25A G51A | 0.861
30 | U8A A21G C24A C30A A45U C49A | 0.765
31 | U16A C27A C62G | ≤ 0.5
32 | G9C G10A G12C C22U A45U | ≤ 0.5
33 | C31G A36C C62G | ≤ 0.5
34 | U7C C11U A37C C60A | ≤ 0.5
35 | U3C U16G U19A A43C C49U A57U | ≤ 0.5
36 | U28G C66U | 0.778
37 | U2A U3A | 0.809
38 | G6A C27A A65G A70C | ≤ 0.5
39 | C4U U8C C29U A43U | ≤ 0.5
40 | A14G A65G | 0.887
41 | U26A C27U G41A A65G | 0.534
42 | G38C C46A | 0.819
43 | A20G C29G C34A | ≤ 0.5
44 | G10A A57G | 0.852
45 | C11A C31A G44C A65U | ≤ 0.5
46 | U13A A14C G18A G44A C66G | ≤ 0.5
47 | U28C G68A | 0.839
48 | C4G A45U A70C | 0.808

Row | Variant | yeast fitness
49 | C29G U35G | ≤ 0.5
50 | C29A C34U A36U C61U G67U | ≤ 0.5
51 | G12C C60G | 0.641
52 | C22U C31A C60G | ≤ 0.5
53 | C22U G38A A40C | 0.541
54 | C33A C55U C61A | 0.559
55 | U8C A65U | 0.957
56 | C22U U28A A37U C61U | 0.552
57 | C22U C33G G41C | ≤ 0.5
58 | U32C C34A C62A | 0.591
59 | U3G A14U A15U A20C C33G A40U C61G | 0.543
60 | A20C C29G A57U | ≤ 0.5
61 | C33A C55U | 0.581
62 | C33U C34A A43C | ≤ 0.5
63 | C30G G50C | 0.781
64 | G6C U26G | 0.721
65 | G12A U28C A37C A43C C49G | 0.548
66 | C5U A37C C46U U53C A69C | ≤ 0.5
67 | G10A U19A G41C C66U | 0.617
68 | G10C C27U A36C C61U | 0.586
69 | A21U C55U G68C | ≤ 0.5
70 | A14U U26A C30U A69C | ≤ 0.5
71 | U3C G63A A70U | 0.655
72 | U2A G6A C11G C49U G58C A69U | ≤ 0.5

Row | Variant | yeast fitness
73 | U28G C34A | 0.568
74 | G50A A70G | 1.06
75 | G9C G12C U47G G67C | 0.607
76 | U3G C4A G12A C29A C30G C62A A69C | ≤ 0.5
77 | U7C C33G A36G C49A G68C | ≤ 0.5
78 | G17A G67A | 0.743
79 | U2G C46G A65U | 0.623
80 | U16G A42C U47C | 0.676
81 | G12C G56C G58C | ≤ 0.5
82 | U3A G6C C34G G38C A45G U59G | ≤ 0.5
83 | A14G G17C C24U A69U | ≤ 0.5
84 | U13A C22U U35A C60U C61A | ≤ 0.5
85 | A15C U26A A40C | 0.63
86 | C4A C22A G44C | ≤ 0.5
87 | C31G A36U G41A A45C | ≤ 0.5
88 | C11U C27U C31A U35C C60G A70C | ≤ 0.5
89 | U16C C22G G58A U64G | ≤ 0.5
90 | U2G G51A C60U | ≤ 0.5
91 | G18C A36U A57U | ≤ 0.5
92 | U8A A42U A43U | 0.58
93 | U16G G63C | 0.694
94 | G6C C55U A70G | 0.7
95 | U8C G9C | 0.695
96 | A15G C31U A42U A70U | 0.602

Row | Variant | yeast fitness
97 | G25A A42G | 0.89
98 | C5G G38A U59C | ≤ 0.5
99 | U8C C27U G41C C61G | 0.551
100 | C5U A15U | 0.671
101 | U13A C27G A45C | 0.743
102 | A37U G56A A65C | 0.5
103 | C4U A15C G67C | 0.54
104 | U2C A45C C49U | 0.698
105 | C24U C62A | 0.684
106 | C30G G38C G56A A65G | 0.624
107 | U19C C24A | 0.601
108 | A45U G63A | 0.843
109 | C5A C11A A42U U53A A57C A65G | ≤ 0.5
110 | U2G A37C G51A | ≤ 0.5
111 | C5G A65G | 1
112 | C11U A21G C55U | 0.593
113 | U2A A15C A69C | ≤ 0.5
114 | G10A C31A G38C G44A A65G | ≤ 0.5
115 | C4G U16C A70C | 0.709
116 | U3C C46G C62A | 0.564
117 | G9A A21U C66G | ≤ 0.5
118 | C4G U13C A70G | 0.618
119 | G25C C34A C66U | 0.54
120 | A36U A40C C62U A65C | ≤ 0.5

Row | Variant | yeast fitness
121 | C4U G38A G58C C66U | ≤ 0.5
122 | A40G G50C | 0.649
123 | G38C C46G C55G C61G | ≤ 0.5
124 | C34A C49U G51C C61U | ≤ 0.5
125 | U59A A70U | 0.91
126 | G23A A37G G68A | 0.682
127 | U8C U32G U47C C55G | ≤ 0.5
128 | C4U G10A G23C C49A G68C | ≤ 0.5
129 | G9C G10A G12C A45U C60A | ≤ 0.5
130 | C30G C55A A65U | 0.552
131 | U3A U7C C27G C29G C34U | 0.528
132 | C22G C27A A65G | ≤ 0.5
133 | A14U G48C C66A | ≤ 0.5
134 | A15G C29G G52A C66U | 0.671
135 | G9C G39C | 0.64
136 | A43G C60U C62U G67A A70C | 0.576
137 | A37C U54C | 0.799
138 | C11U A21U C22U | 0.673
139 | U13C C34U | 0.668
140 | C55U A69G | 0.802
141 | G23A A42G G51A C61U | ≤ 0.5
142 | C11U C61G A65C | 0.609
143 | A37C A42C C46A | 0.948
144 | G9A G12C G17A C22G C30U C34G U59G | ≤ 0.5

Row | Variant | yeast fitness
145 | C5U A15G A20U | 0.662
146 | A14C C55U C61G C62G | 0.571
147 | G9C U19C G23C U59A G68C | 0.548
148 | G18C C30G A65C | 0.541
149 | G10C A57G A65U | ≤ 0.5
150 | G6A C22G U47A G67U A70C | ≤ 0.5
151 | C27G G39C A69U | 0.566
152 | G6C U8C C49U | 0.531
153 | G10A A65U | 0.788
154 | C5U U7C G10A C34A G63A | ≤ 0.5
155 | U8A C34U A36G A45U U64A | ≤ 0.5
156 | C4G G58C | 1.1
157 | C5U C31U A57C G58A A69G | ≤ 0.5
158 | C27G U28C C62G | ≤ 0.5
159 | U2G A40U C55U A69U | ≤ 0.5
160 | A20G C22G G56A G67A | ≤ 0.5
161 | U2A C31U A40C C55G G68A A69U | ≤ 0.5
162 | C11G C22G C27G C49U C62U | ≤ 0.5
163 | C4G C29A C46A | ≤ 0.5
164 | C22G U32C G38C C60U | ≤ 0.5
165 | C5U C27U C61G | ≤ 0.5
166 | G9A U19A | 1.04
167 | U2G A15C A43G | ≤ 0.5

Source: the RNAGym collection of RNA variant scans (doi:10.1126/science.aae0568)
